Experimental data published in ChEMBL document CHEMBL4229382, “Phenylthiazoles with tert-Butyl side chain: Metabolically stable with anti-biofilm activity” (Eur J Med Chem, 2018).
In brackets after ≈: the same amount, converted by molar mass.

Assays:
Staphylococcus aureus [1] = assay: Antibacterial activity against methicillin-resistant Staphylococcus aureus 2658 RCMB after 18 hrs by broth microdilution assay; type: functional
Summary of the method: (§1)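 Broth microdilution: inoculum from 0.5 McFarland suspension diluted to about 5 × 10^5 CFU/mL. Media were cation-adjusted Mueller-Hinton broth for staphylococci, brain heart infusion for E. faecium, and tryptone soya broth for E. faecalis, S. pneumoniae and L. monocytogenes.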

Staphylococcus aureus [2] = assay: Bactericidal activity against methicillin-resistant Staphylococcus aureus NRS385 incubated fo 18 hrs followed by re-plating on tryptic soy agar plates at 37 degC for 18 hrs by broth microdilution assay; type: functional; details: NRS385, 18 h
Staphylococcus aureus [3] = assay: Antibacterial activity against vancomycin-resistant Staphylococcus aureus VRS12 after 18 hrs by broth microdilution assay; type: functional; details: VRS12, 18 h; summary of the method: as §1
Staphylococcus aureus [4] = assay: Antibacterial activity against methicillin-sensitive Staphylococcus aureus ATCC 6538 after 18 hrs by broth microdilution assay; type: functional; details: ATCC 6538, 18 h; summary of the method: as §1
Staphylococcus aureus [5] = assay: Bactericidal activity against methicillin-sensitive Staphylococcus aureus NRS107 incubated fo 18 hrs followed by re-plating on tryptic soy agar plates at 37 degC for 18 hrs by broth microdilution assay; type: functional; details: NRS107, 18 h
Staphylococcus aureus [6] = assay: Antibacterial activity against methicillin-resistant Staphylococcus aureus NRS123 USA400 after 18 hrs by broth microdilution assay; type: functional; details: NRS123 USA400, 18 h; summary of the method: as §1
Staphylococcus aureus [7] = assay: Antibacterial activity against methicillin-sensitive Staphylococcus aureus NRS107 after 18 hrs by broth microdilution assay; type: functional; details: NRS107, 18 h; summary of the method: as §1
Staphylococcus aureus [8] = assay: Bactericidal activity against methicillin-resistant Staphylococcus aureus NRS123 USA400 incubated fo 18 hrs followed by re-plating on tryptic soy agar plates at 37 degC for 18 hrs by broth microdilution assay; type: functional; details: NRS123 USA400, 18 h
Staphylococcus aureus [9] = assay: Bactericidal activity against vancomycin-resistant Staphylococcus aureus VRS10 incubated fo 18 hrs followed by re-plating on tryptic soy agar plates at 37 degC for 18 hrs by broth microdilution assay; type: functional; details: VRS10, 18 h
Staphylococcus aureus [10] = assay: Bactericidal activity against methicillin-resistant Staphylococcus aureus NRS119 incubated fo 18 hrs followed by re-plating on tryptic soy agar plates at 37 degC for 18 hrs by broth microdilution assay; type: functional; details: NRS119, 18 h
Staphylococcus aureus [11] = assay: Antibacterial activity against methicillin-resistant Staphylococcus aureus NRS384 USA300 after 18 hrs by broth microdilution assay; type: functional; details: NRS384 USA300, 18 h; summary of the method: as §1
Staphylococcus aureus [12] = assay: Bactericidal activity against methicillin-resistant Staphylococcus aureus NRS384 USA300 incubated fo 18 hrs followed by re-plating on tryptic soy agar plates at 37 degC for 18 hrs by broth microdilution assay; type: functional; details: NRS384 USA300, 18 h
Staphylococcus aureus [13] = assay: Bactericidal activity against vancomycin-resistant Staphylococcus aureus VRS12 incubated fo 18 hrs followed by re-plating on tryptic soy agar plates at 37 degC for 18 hrs by broth microdilution assay; type: functional; details: VRS12, 18 h
Staphylococcus aureus [14] = assay: Bactericidal activity against methicillin-resistant Staphylococcus aureus NRS386 incubated fo 18 hrs followed by re-plating on tryptic soy agar plates at 37 degC for 18 hrs by broth microdilution assay; type: functional; details: NRS386, 18 h
Staphylococcus aureus [15] = assay: Antibacterial activity against vancomycin-resistant Staphylococcus aureus VRS10 after 18 hrs by broth microdilution assay; type: functional; details: VRS10, 18 h; summary of the method: as §1
Staphylococcus aureus [16] = assay: Bactericidal activity against methicillin-sensitive Staphylococcus aureus ATCC 6538 incubated fo 18 hrs followed by re-plating on tryptic soy agar plates at 37 degC for 18 hrs by broth microdilution assay; type: functional; details: ATCC 6538, 18 h
Staphylococcus aureus [17] = assay: Inhibition of biofilm formation in methicillin-resistant Staphylococcus aureus NRS384 USA300 after 24 hrs by crystal violet staining-based spectrophotometric analysis
[18] = tested on: Staphylococcus epidermidis; assay: Antibacterial activity against methicillin-resistant Staphylococcus epidermidis NRS101 after 18 hrs by broth microdilution assay; type: functional; details: NRS101, 18 h; summary of the method: as §1
Staphylococcus aureus [19] = assay: Antibacterial activity against methicillin-resistant Staphylococcus aureus NRS119 after 18 hrs by broth microdilution assay; type: functional; details: NRS119, 18 h; summary of the method: as §1
Streptococcus pneumoniae [20] = assay: Antibacterial activity against cephalosporin-resistant Streptococcus pneumoniae ATCC 51916 after 18 hrs by broth microdilution assay; type: functional; details: ATCC 51916, 18 h; summary of the method: as §1
Staphylococcus aureus [21] = assay: Inhibition of biofilm formation in methicillin-resistant Staphylococcus aureus NRS384 USA300 at 1 time MIC after 24 hrs by crystal violet staining-based spectrophotometric analysis relative to control; design: scale not given: the % may be the effect or the level left
Enterococcus faecalis [22] = assay: Bactericidal activity against vancomycin-resistant Enterococcus faecalis ATCC 51299 incubated fo 18 hrs followed by re-plating on tryptic soy agar plates at 37 degC for 18 hrs by broth microdilution assay; type: functional; details: ATCC 51299, 18 h
Caco-2 = assay: Cytotoxicity against human Caco2 cells at 32 ug/ml after 2 hrs by MTS assay; type: cell-based; details: caco-2, 2 h
Summary of the method: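 Caco-2 cells grown in DMEM with 20% FBS, non-essential amino acids and penicillin-streptomycin, 37 °C, 5% CO2; exposed in triplicate to compounds (16, 32, 64 µg/mL) for 2 h; MTS added, 4 h further incubation, OD490 read; viability as percent of DMSO-treated controls; two independent experiments.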

Enterococcus faecium [23] = assay: Antibacterial activity against vancomycin-resistant Enterococcus faecium ATCC 700221 after 18 hrs by broth microdilution assay; type: functional; details: ATCC 700221, 18 h; summary of the method: as §1
Enterococcus faecium [24] = assay: Bactericidal activity against vancomycin-resistant Enterococcus faecium ATCC 700221 incubated fo 18 hrs followed by re-plating on tryptic soy agar plates at 37 degC for 18 hrs by broth microdilution assay; details: ATCC 700221, 18 h
Listeria monocytogenes [25] = assay: Selectivity ratio of MBC to MIC for Listeria monocytogenes ATCC 19111; type: functional
Streptococcus pneumoniae [26] = assay: Antibacterial activity against methicillin-resistant Streptococcus pneumoniae ATCC 700677 after 18 hrs by broth microdilution assay; type: functional; details: ATCC 700677, 18 h; summary of the method: as §1
Staphylococcus aureus [27] = assay: Antibacterial activity against methicillin-resistant Staphylococcus aureus NRS386 after 18 hrs by broth microdilution assay; type: functional; details: NRS386, 18 h; summary of the method: as §1
Streptococcus pneumoniae [28] = assay: Bactericidal activity against cephalosporin-resistant Streptococcus pneumoniae ATCC 51916 incubated fo 18 hrs followed by re-plating on tryptic soy agar plates at 37 degC for 18 hrs by broth microdilution assay; type: functional; details: ATCC 51916, 18 h
Staphylococcus aureus [29] = assay: Antibacterial activity against methicillin-resistant Staphylococcus aureus NRS385 after 18 hrs by broth microdilution assay; type: functional; details: NRS385, 18 h; summary of the method: as §1
Enterococcus faecalis [30] = assay: Antibacterial activity against vancomycin-resistant Enterococcus faecalis ATCC 51299 after 18 hrs by broth microdilution assay; type: functional; details: ATCC 51299, 18 h; summary of the method: as §1
[31] = tested on: Staphylococcus epidermidis; assay: Bactericidal activity against methicillin-resistant Staphylococcus epidermidis NRS101 incubated fo 18 hrs followed by re-plating on tryptic soy agar plates at 37 degC for 18 hrs by broth microdilution assay; type: functional; details: NRS101, 18 h
Staphylococcus aureus [32] = assay: Inhibition of biofilm formation in methicillin-resistant Staphylococcus aureus NRS384 USA300 at 2 times MIC after 24 hrs by crystal violet staining-based spectrophotometric analysis relative to control; design: scale not given: the % may be the effect or the level left
Streptococcus pneumoniae [33] = assay: Bactericidal activity against methicillin-resistant Streptococcus pneumoniae ATCC 700677 incubated fo 18 hrs followed by re-plating on tryptic soy agar plates at 37 degC for 18 hrs by broth microdilution assay; type: functional; details: ATCC 700677, 18 h
Staphylococcus aureus [34] = assay: Antibacterial activity against methicillin-resistant Staphylococcus aureus NRS123 USA400 assessed as reduction in bacterial burden within 6 hrs by time kill assay; type: functional
Summary of the method: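 Samples taken at 0, 2, 4, 6, 8, 12 and 24 h were serially diluted in PBS, plated on TSA and incubated ≥18 h for viable CFU/mL. DMSO was the negative control; two independent experiments.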

Listeria monocytogenes [35] = assay: Antibacterial activity against Listeria monocytogenes ATCC 19111 after 18 hrs by broth microdilution assay; type: functional; details: ATCC 19111, 18 h

Cc1nc(-c2ccc(C(C)(C)C)cc2)sc1-c1ccnc(N2CC(O)C2)n1
MIC (Staphylococcus aureus [1]): 6.25 µg/mL (≈ 16.4 µM)

Cc1nc(-c2ccc(C(C)(C)C)cc2)sc1-c1ccnc(N2CCC2)n1
MIC (Staphylococcus aureus [1]): > 50 µg/mL

CC(=O)NC[C@H]1CN(c2ccc(N3CCOCC3)c(F)c2)C(=O)O1 [LINEZOLID]
MBC (Staphylococcus aureus [2]): 16 µg/mL (≈ 47.4 µM) | MIC (Staphylococcus aureus [3]): 1 µg/mL (≈ 2.96 µM) | MIC (Staphylococcus aureus [4]): 1 µg/mL (≈ 2.96 µM) | MBC (Staphylococcus aureus [5]): 16 µg/mL (≈ 47.4 µM) | MIC (Staphylococcus aureus [6]): 1 µg/mL (≈ 2.96 µM) | MIC (Staphylococcus aureus [7]): 1 µg/mL (≈ 2.96 µM) | MBC (Staphylococcus aureus [8]): 32 µg/mL (≈ 94.9 µM) | MBC (Staphylococcus aureus [9]): 64 µg/mL (≈ 190 µM) | MBC (Staphylococcus aureus [10]): > 64 µg/mL | MIC (Staphylococcus aureus [11]): 1 µg/mL (≈ 2.96 µM) | MBC (Staphylococcus aureus [12]): 32 µg/mL (≈ 94.9 µM) | MBC (Staphylococcus aureus [13]): 64 µg/mL (≈ 190 µM) | MBC (Staphylococcus aureus [14]): 64 µg/mL (≈ 190 µM) | MIC (Staphylococcus aureus [15]): 1 µg/mL (≈ 2.96 µM) | MBC (Staphylococcus aureus [16]): 16 µg/mL (≈ 47.4 µM)

Cc1nc(-c2ccc(C(C)(C)C)cc2)sc1-c1ccnc(NC(=N)N)n1
MIC (Staphylococcus aureus [1]): 1.56 µg/mL (≈ 4.26 µM)

Cc1nc(-c2ccc(C(C)(C)C)cc2)sc1-c1ccnc(N2CCCC2)n1
MIC (Staphylococcus aureus [1]): > 50 µg/mL

Cc1nc(-c2ccc(C(C)(C)C)cc2)sc1-c1ccnc(NC(=N)c2ccccn2)n1
MBC (Staphylococcus aureus [2]): 4 µg/mL (≈ 9.33 µM) | inhibition (Staphylococcus aureus [17]): Dose-dependent effect | MIC (Staphylococcus aureus [3]): 4 µg/mL (≈ 9.33 µM) | MIC [18]: 64 µg/mL (≈ 149 µM) | MIC (Staphylococcus aureus [19]): 4 µg/mL (≈ 9.33 µM) | MIC (Staphylococcus aureus [4]): 2 µg/mL (≈ 4.67 µM) | MBC (Staphylococcus aureus [5]): > 64 µg/mL | MIC (Streptococcus pneumoniae [20]): 4 µg/mL (≈ 9.33 µM) | Activity (Staphylococcus aureus [21]): 44% | MIC (Staphylococcus aureus [6]): 2 µg/mL (≈ 4.67 µM) | MIC (Staphylococcus aureus [7]): 64 µg/mL (≈ 149 µM) | MBC (Enterococcus faecalis [22]): > 64 µg/mL | MBC (Staphylococcus aureus [8]): 2 µg/mL (≈ 4.67 µM) | MBC (Staphylococcus aureus [9]): 4 µg/mL (≈ 9.33 µM) | Activity (Caco-2): Toxic | MIC (Enterococcus faecium [23]): 4 µg/mL (≈ 9.33 µM) | MBC (Enterococcus faecium [24]): 32 µg/mL (≈ 74.7 µM) | Ratio (Listeria monocytogenes [25]): >3 | MBC (Staphylococcus aureus [10]): 4 µg/mL (≈ 9.33 µM) | MIC (Staphylococcus aureus [1]): 0.78 µg/mL (≈ 1.82 µM) | MIC (Staphylococcus aureus [11]): 4 µg/mL (≈ 9.33 µM) | MIC (Streptococcus pneumoniae [26]): 8 µg/mL (≈ 18.7 µM) | MIC (Staphylococcus aureus [27]): 2 µg/mL (≈ 4.67 µM) | MBC (Streptococcus pneumoniae [28]): 4 µg/mL (≈ 9.33 µM) | MBC (Staphylococcus aureus [12]): 4 µg/mL (≈ 9.33 µM) | MBC (Staphylococcus aureus [13]): 4 µg/mL (≈ 9.33 µM) | MIC (Staphylococcus aureus [29]): 4 µg/mL (≈ 9.33 µM) | MBC (Staphylococcus aureus [14]): 2 µg/mL (≈ 4.67 µM) | MIC (Staphylococcus aureus [15]): 2 µg/mL (≈ 4.67 µM) | MIC (Enterococcus faecalis [30]): 64 µg/mL (≈ 149 µM) | MBC [31]: > 64 µg/mL | Activity (Staphylococcus aureus [32]): 49% | MBC (Streptococcus pneumoniae [33]): 8 µg/mL (≈ 18.7 µM) | Activity (Staphylococcus aureus [34]): 3 log10CFU/ml | MIC (Listeria monocytogenes [35]): 2 µg/mL (≈ 4.67 µM) | MBC (Staphylococcus aureus [16]): 4 µg/mL (≈ 9.33 µM)

CNc1nccc(-c2sc(-c3ccc(C(C)(C)C)cc3)nc2C)n1
MIC (Staphylococcus aureus [1]): 25 µg/mL (≈ 73.9 µM)

Cc1nc(-c2ccc(C(C)(C)C)cc2)sc1-c1ccnc(NC(=N)N2CCN(C)CC2)n1
MIC (Staphylococcus aureus [1]): 3.12 µg/mL (≈ 6.94 µM)

Cc1nc(-c2ccc(C(C)(C)C)cc2)sc1-c1ccnc(-c2cccnc2)n1
MIC (Staphylococcus aureus [1]): > 50 µg/mL

Cc1nc(-c2ccc(C(C)(C)C)cc2)sc1-c1ccnc(NC(=N)N2CCCC2)n1
MIC (Staphylococcus aureus [1]): 50 µg/mL (≈ 119 µM)

Cc1nc(-c2ccc(C(C)(C)C)cc2)sc1-c1ccnc(N=C(N(C)C)N(C)C)n1
MIC (Staphylococcus aureus [1]): > 50 µg/mL

Cc1nc(-c2ccc(C(C)(C)C)cc2)sc1-c1ccnc(NC2CCCC2)n1
MIC (Staphylococcus aureus [1]): > 50 µg/mL
